# Measurements of several laboratories.
# Compare with care: the assays were run in different laboratories.
Structure (SMILES),tested on,assay,test system,conditions,measurement,value
CC(=O)NC(CC(C)C)C(=O)NC(CC(C)C)C(=O)NC(Cc1ccc(O)cc1)C(N)=O (centres unmarked),"ABCB1 (Cricetulus griseus, UniProt P21448)","binding, fluorescence",,,Kd,28 µM
CONC(=O)[C@H]1[C@@H](O)[C@@]2(O)c3c(OC)cc(OC)cc3O[C@@]2(c2ccc(OC)cc2)[C@@H]1c1ccccc1,MDA-MB-231,"cell growth or viability, SRB",,,IC50,0.0019 µM
CC(C)=CCOc1c2occc2cc2ccc(=O)oc12,MRC5,"cell growth or viability, MTT",,24 h,IC50,> 100 µM
COc1ccc(C(=O)Nc2ccccc2C(=O)N[C@H](C(=O)N[C@H](CO)C(C)C)C(C)C)cc1,MRC5,"cell growth or viability, MTT",,72 h,CC50,> 250 µM
CCCCCCCCCCCC(=O)NC(C)(C)C(=O)N1CCC[C@H]1C(=O)NC(C)(C)C(=O)NC(C)(C)C(=O)N1CCC[C@H]1C(=O)NC(C)(C)C(=O)NC(C)(C)C(=O)N1CCC[C@H]1C(=O)N[C@@H](C)C(=O)NC(C)(C)C(=O)NCCC(=O)N[C@@H](C)C(=O)NC(C)(C)C(=O)NC(C)(C)C(=O)NCCC(=O)NC(C)(C)C(=O)NC(C)(C)C(=O)NC(C)(C)C(=O)N[C@@H](C)C(=O)NCCC(=O)O,MDA-MB-231,"cell growth or viability, MTT",,24 h,IC50,1 µM
C=C(C)[C@@H]1CC[C@]2(NCCN3CCS(=O)(=O)CC3)CC[C@]3(C)[C@H](CC[C@@H]4[C@@]5(C)CC=C(C6=CC[C@@](COc7ncccc7C#N)(C(=O)O)CC6)C(C)(C)[C@@H]5CC[C@]43C)[C@@H]12,,,"human, plasma","oral, 100 mg, 24 h, fed, tablet",concentration,408 ng/mL
CN(C)CCc1c[nH]c2ccccc12,,,"human, plasma","intravenous, 9 mg, 7 min, healthy volunteers, infusion",concentration,15.9 ng/mL
CC(C)[C@H](NC(=O)c1ccccc1NC(=O)c1ccccc1)C(=O)N[C@H](CO)C(C)C,MRC5,"cell growth or viability, MTT",,72 h,CC50,> 250 µM
